Assay results from ChEMBL document CHEMBL4266019, “Discovery and Structure-Activity-Relationship Study of N-Alkyl-5-hydroxypyrimidinone Carboxamides as Novel Antitubercular Agents Targeting Decaprenylphosphoryl-β-d-ribose 2'-Oxidase” (J Med Chem, 2018).
In brackets after ≈: the same amount, converted by molar mass. Activity calls are given as the source filed them. The rule behind the calls is not given here.

How the values were obtained:
HepG2 [1] = test: Cytotoxicity against human HepG2 cells in presence of galactose; type: cell-based
In short: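 HepG2 cells tested in DMEM/10% FBS containing galactose.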

HepG2 [2] = test: Cytotoxicity against human HepG2 cells in presence of glucose; type: cell-based
In short: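 HepG2 cells tested in DMEM/10% FBS supplemented with glucose.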

[3] = tested on: Mycobacterium tuberculosis; test: Antitubercular activity against Mycobacterium tuberculosis H37Rv after 7 to 14 days in presence of GAST medium by two fold serial dilution method; type: functional
In short: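 MIC in GAST (glycerol/alanine/salts/Tween 80 defined medium), strain H37Rv; screening hits tested as duplicate 12-point MIC determinations with MgCl2 at 0.06, 6 or 60 mM.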

[4] = tested on: Mycobacterium tuberculosis; test: Bactericidal activity against Mycobacterium tuberculosis H37Rv under anaerobic condition at 1 to 50 fold MIC after 7 days; type: functional, organism-based
In short: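 Anaerobic H37Rv from the self-generated oxygen-depletion (Wayne) model exposed to 1×, 5×, 10×, 20× and 50× MIC in an anaerobic chamber for 7 days. CFU counted on 7H11/OADC plates.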

[5] = tested on: Mycobacterium tuberculosis; test: Bactericidal activity against Mycobacterium tuberculosis H37Rv under aerobic condition after 7 days; type: functional, organism-based
In short: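 Log-phase H37Rv (OD650 0.2) diluted 1000-fold in 7H9/ADC and exposed to 1×, 5×, 10×, 20× and 50× MIC in duplicate. Sampled at days 1, 2, 4 and 7; CFU counted on 7H11/OADC plates.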

[6] = biological target: T1, Decaprenylphosphoryl-beta-D-ribose oxidase (Mycobacterium tuberculosis (strain ATCC 25618 / H37Rv)) (UniProt P9WJF1); test: Inhibition of DprE1 in Mycobacterium tuberculosis H37Rv assessed as bacterial growth inhibition after 4 weeks
T1 sequence (whole entry): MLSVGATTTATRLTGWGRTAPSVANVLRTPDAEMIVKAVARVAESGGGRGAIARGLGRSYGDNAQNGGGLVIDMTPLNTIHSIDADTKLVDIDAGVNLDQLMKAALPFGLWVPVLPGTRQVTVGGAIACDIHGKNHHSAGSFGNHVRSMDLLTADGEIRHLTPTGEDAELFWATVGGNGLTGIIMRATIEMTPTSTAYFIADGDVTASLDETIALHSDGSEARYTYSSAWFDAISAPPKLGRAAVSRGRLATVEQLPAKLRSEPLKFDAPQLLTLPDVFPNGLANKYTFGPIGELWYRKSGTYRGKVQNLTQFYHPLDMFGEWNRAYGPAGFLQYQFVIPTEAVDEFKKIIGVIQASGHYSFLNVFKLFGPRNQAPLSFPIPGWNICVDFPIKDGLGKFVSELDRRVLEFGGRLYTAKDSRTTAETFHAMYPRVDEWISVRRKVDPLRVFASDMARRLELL

[7] = tested on: Mycobacterium tuberculosis; test: Antitubercular activity against Mycobacterium tuberculosis H37Rv assessed as induction of DNA damage by precA-LUX/pradA-LUX reporter-gene assay; type: functional, organism-based
In short: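 DNA-damage read-out: induction of the recA and radA promoters measured as luminescence in H37Rv precA-LUX and pradA-LUX reporter strains.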

CC(c1ccccc1C(F)(F)F)c1nc(C(=O)NCc2ccccc2)c(O)c(=O)n1C (configuration not stated)
IC50 (HepG2 [1]): > 100 µM | IC50 (HepG2 [2]): > 100 µM

Cn1c(Cc2ccccc2C(F)(F)F)nc(C(=O)NCc2cccnc2)c(O)c1=O
IC50 (HepG2 [1]): > 100 µM | IC50 (HepG2 [2]): > 100 µM

Cn1c(Cc2ccccc2C(F)(F)F)nc(C(=O)NCC2CCCCC2)c(O)c1=O
IC50 (HepG2 [1]): > 100 µM | IC50 (HepG2 [2]): > 100 µM

Cn1c(Cc2ccccc2C(F)(F)F)nc(C(=O)NCc2ccccn2)c(O)c1=O
IC50 (HepG2 [1]): > 100 µM | IC50 (HepG2 [2]): > 100 µM

Cn1c(Cc2ccccc2)nc(C(=O)NCc2ccccc2)c(O)c1=O
IC50 (HepG2 [1]): > 100 µM | IC50 (HepG2 [2]): > 100 µM

Cn1c(Cc2ccccc2C(F)(F)F)nc(C(=O)CCc2ccccc2)c(O)c1=O
IC50 (HepG2 [1]): > 100 µM | IC50 (HepG2 [2]): > 100 µM

CN(Cc1ccccc1)C(=O)c1nc(Cc2ccccc2C(F)(F)F)n(C)c(=O)c1O
IC50 (HepG2 [1]): > 100 µM | IC50 (HepG2 [2]): > 100 µM

CCn1c(Cc2ccccc2C(F)(F)F)nc(C(=O)NCc2ccccc2)c(O)c1=O
IC50 (HepG2 [1]): > 100 µM | IC50 (HepG2 [2]): > 100 µM

Cn1c(Cc2ccccc2C(F)(F)F)nc(C(=O)Nc2ccccc2)c(O)c1=O
IC50 (HepG2 [1]): > 100 µM | IC50 (HepG2 [2]): > 100 µM

Cn1c(Cc2ccccc2C(F)(F)F)nc(C(=O)NCc2ccc(F)cc2)c(O)c1=O
IC50 (HepG2 [1]): > 100 µM | IC50 (HepG2 [2]): > 100 µM

Cn1c(Cc2ccccc2C(F)(F)F)nc(C(=O)NCc2ccccc2F)c(O)c1=O
IC50 (HepG2 [1]): > 100 µM | IC50 (HepG2 [2]): > 100 µM

Cn1c(Cc2ccccc2C(F)(F)F)nc(C(=O)NCc2ccc3c(c2)OCO3)c(O)c1=O
IC50 (HepG2 [1]): > 100 µM | IC50 (HepG2 [2]): > 100 µM

CC(NC(=O)c1nc(Cc2ccccc2C(F)(F)F)n(C)c(=O)c1O)c1ccccc1 (configuration not stated)
IC50 (HepG2 [1]): > 100 µM | IC50 (HepG2 [2]): > 100 µM

O=C(NCc1ccccc1)c1nc(Cc2ccccc2C(F)(F)F)[nH]c(=O)c1O
IC50 (HepG2 [1]): > 100 µM | IC50 (HepG2 [2]): > 100 µM

Cn1c(Cc2ccccc2C(F)(F)F)nc(C(=O)NCc2ccccc2)c(O)c1=O
MIC [3]: 0.4 to 0.59 µM | IC50 (HepG2 [1]): > 100 µM | Activity [4]: inactive | Activity [5]: Dose-dependent effect | IC50 (HepG2 [2]): > 100 µM | MIC [6]: 3.13 µM (≈ 1.31 µg/mL) | Activity [7]: inactive

COc1c(C(=O)NCc2ccccc2)nc(Cc2ccccc2C(F)(F)F)n(C)c1=O
IC50 (HepG2 [1]): > 100 µM | IC50 (HepG2 [2]): > 100 µM
